Measured values: ChEMBL document CHEMBL1154262, “Inhibitors of osteoclast formation from rhizomes of Cibotium barometz” (J Nat Prod, 2009)

Experiments:
[1] = Inhibition of osteoclastogenesis in RANKL and M-CSF-stimulated mouse BMDM cells at 200 uM after 4 days by TRAP assay; assay type: functional; conditions: 96 h
How it was run: (§1)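 Mouse femur/tibia marrow cells grown 3 days at 37 °C in R-MEM/10% FBS with M-CSF 100 ng/mL to give BMMs, lifted with trypsin/EDTA. They were then differentiated with M-CSF 20 ng/mL and RANKL 100 ng/mL plus compound, with medium changed every 2 days. At day 4, TRAP staining was done and TRAP-positive multinucleated cells per well were counted relative to DMSO control.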

[2] = tested on: BMDM; experiment: Inhibition of osteoclastogenesis in RANKL and M-CSF-stimulated mouse BMDM cells after 4 days by TRAP assay; assay type: functional, cell-based; how it was run: as §1
[3] = Cytotoxicity against RANKL and M-CSF-stimulated mouse BMDM cells at 100 to 200 uM after 72 hrs by MTS-cell titer assay; assay type: cell-based
How it was run: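 Bone marrow macrophages from femora and tibia of 6-8 week old mice, expanded 3 days in R-MEM/10% FBS with M-CSF 100 ng/mL, then trypsin/EDTA-lifted. Cells exposed to compound alongside recombinant M-CSF 20 ng/mL plus RANKL 100 ng/mL for 72 h at 37 °C. Percent survival read by MTS (CellTiter 96 Aqueous) against DMSO-treated control.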

Row | SMILES | inhibition at 200 µM [1] | Activity [2] | Activity [3]
1 | CCCCC/C=C\C/C=C\CCCCCCCC(=O)OC[C@@H](O)CO[C@H]1O[C@H](CS(=O)(=O)O)[C@@H](O)[C@H](O)[C@H]1O | 97% | Dose-dependent effect | 
2 | CC1=CC(=O)CC(C)(C)[C@@]1(O)/C=C/[C@H](C)O[C@@H]1O[C@H](CO)[C@@H](O)[C@H](O)[C@H]1O [6S,9S-ROSEOSIDE] | 75% | Dose-dependent effect | Non-toxic
3 | CO[C@@H]1C[C@](O)(CO[C@@H]2O[C@H](CO)[C@@H](OC(=O)/C=C/c3ccc(O)c(O)c3)[C@H](O)[C@H]2O)[C@H](OC)O1 [CIBOTIUMBAROSIDE B] | 73% | Dose-dependent effect | Non-toxic
